This is an account of results in ChEMBL document CHEMBL1154860, “Synthesis and investigation of inhibition effect of fluorinated sulfonamide derivatives on carbonic anhydrase” (Eur J Med Chem, 2010).

pIC50: −log10 of the molar value. The source made the active and inactive calls. The rule behind the calls is not given here.

Series [1] is described as follows: Inhibition of bovine carbonic anhydrase assessed as conversion of 4-nitrophenyl acetate to 4-nitrophnolate after 5 mins. More on the design: species or system Bos taurus. The method, boiled down:
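Bovine CA at 2.9 × 10^-6 M (concentration set from A280) measured by initial rate of 4-nitrophenyl acetate hydrolysis, substrate in acetone/water over a range of concentrations. 4-Nitrophenolate formation followed at 348 nm, pH 8, with non-enzymatic hydrolysis subtracted. Inhibitors dissolved in distilled–deionized water. Triplicates at each substrate and inhibitor concentration; IC50 is the mean of 3 assays.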

For the next series, the species on record is Bos taurus. Briefly: Inhibition of bovine carbonic anhydrase assessed as conversion of 4-nitrophenyl acetate to 4-nitrophnolate at 0.27 to 2.07 uM after 5 mins. In a few lines: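 Native bovine CA, concentration set from A280 (2.9 × 10^-6 M). Initial rate of 4-nitrophenyl acetate hydrolysis followed at 348 nm at pH 8. Substrate was 1.04 × 10^-3 to 1.875 × 10^-4 M, prepared in acetone/water, and inhibitors were dissolved in water. Non-enzymatic hydrolysis was subtracted, each point was run in triplicate, and values are means of 3 assays.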

The nature of series [2]: Cytotoxicity in sheep RBC assessed as hemolysis at 1000 uM after 20 mins. In kind it is cell-based, Ovis aries. The note with it: erythrocyte. The method, boiled down:
(§1)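 Sheep erythrocytes were washed three times in PBS pH 7.4 just before the assay and used at a final 5% cell concentration in the same buffer. After incubation with compound, samples were centrifuged and supernatant absorbance was read at 405 nm. The 0% and 100% hemolysis references were erythrocyte stock in PBS and in distilled water, processed identically.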

The nature of series [3]: Cytotoxicity in sheep RBC assessed as hemolysis at 0.125 to 1000 uM after 20 mins. In kind it is cell-based, Ovis aries. The note with it: erythrocyte. In a few lines: as §1
Another series addresses Carbonic anhydrase 2 (Homo sapiens, UniProt P00918). Kind of series: Inhibition of human carbonic anhydrase 2 assessed as conversion of 4-nitrophenyl acetate to 4-nitrophnolate after 5 mins.
Series [4] can be described thus: Cytotoxicity in sheep RBC assessed as hemolysis at 31.25 uM after 20 mins. In kind it is cell-based, Ovis aries. The note with it: erythrocyte. In a few lines: as §1
The nature of series [5]: Cytotoxicity in sheep RBC assessed as hemolysis at 62.5 uM after 20 mins. In kind it is cell-based, Ovis aries. Particulars: erythrocyte. In a few lines: as §1

For the compound `NS(=O)(=O)C(F)(F)F` [TRIFLUOROMETHANESULFONAMIDE], the negative logarithm of the IC50 (pIC50) in series [1] is 5.83.

On to `NS(=O)(=O)C(F)(F)C(F)(F)C(F)(F)C(F)(F)F` [SODIUM PERFLUOROBUTANESULFONAMIDE], for which the pIC50 in series [1] is 5.78.

As to `CCCCCCS(N)(=O)=O`, the inhibition result in the series filed under Bos taurus is “inactive”.

As for `NS(=O)(=O)C(F)(F)C(F)(F)C(F)(F)C(F)(F)C(F)(F)C(F)(F)F`, the Activity result in series [2] and in series [3] was “Non-toxic” in each case. The pIC50 in series [1] was 5.83.

In the case of `NS(=O)(=O)C(F)(F)C(F)(F)C(F)(F)C(F)(F)S(N)(=O)=O`, in series [1], the pIC50 is 5.76.

With `[NH-]S(=O)(=O)C(F)(F)C(F)(F)C(F)(F)C(F)(F)C(F)(F)C(F)(F)F.[Na+]` [SODIUM PERFLUOROHEXANESULFONAMIDE], the Activity entry in series [2] is given as “Non-toxic”. Also, the pIC50 at Carbonic anhydrase 2 was 6.91; in series [1], 5.86.

In the case of `CC(=O)Nc1nnc(S(N)(=O)=O)s1` [ACETAZOLAMIDE], the pIC50 in series [1] was 5.87.

As to `NS(=O)(=O)CCC(F)(F)C(F)(F)C(F)(F)C(F)(F)F`, in series [1], the pIC50 is 5.68.

On to `[NH-]S(=O)(=O)C(F)(F)C(F)(F)C(F)(F)C(F)(F)C(F)(F)C(F)(F)C(F)(F)C(F)(F)F.[Na+]` [SODIUM PERFLUOROOCTANESULFONAMIDE], for which the negative logarithm of the IC50 (pIC50) in series [1] is 5.75. In addition, the Activity result in series [4] is “Toxic”.

In the case of `CCCCCCCCS(N)(=O)=O`, the inhibition result in the series listed under Bos taurus is “inactive”.

With `NS(=O)(=O)C(F)(F)C(F)(F)C(F)(F)C(F)(F)C(F)(F)C(F)(F)C(F)(F)C(F)(F)F`, the pIC50 in series [1] was 5.80. The Activity entry in series [5] was “Toxic”.

As for `NS(=O)(=O)C(F)(F)C(F)(F)C(F)(F)C(F)(F)F`, the pIC50 in series [1] was 5.83.

Regarding `NS(=O)(=O)C(F)(F)C(F)(F)C(F)(F)C(F)(F)C(F)(F)C(F)(F)C(F)(F)F`, in series [1], the pIC50 was 5.76.

With `NS(=O)(=O)CCC(F)(F)C(F)(F)C(F)(F)C(F)(F)C(F)(F)C(F)(F)C(F)(F)C(F)(F)F`, in series [1], the pIC50 is 5.78.

`NS(=O)(=O)CCC(F)(F)C(F)(F)C(F)(F)C(F)(F)C(F)(F)C(F)(F)F`: the pIC50 in series [1] was 5.72.

A word on the pIC50: it is the negative decadic logarithm of the IC50, by convention in mol/L.
